# Assay: Toxicity liver stage against HepG2, at 10uM
# Type: cell-based
# Set-up: test concentration 10 uM, cell line HepG2-A16-CD81EGFP
# Conditions: human, HepG2-A16-CD81EGFP cells; read-out: INHIBITION
# Method in brief: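 Uninfected HepG2-A16-CD81EGFP cells, 3 × 10^3 per well, 1536-well, plated on prespotted compound at 10 μM final, parasite-free screening media added to match infected plates; puromycin 10 μM positive, DMSO 0.5% negative; run in parallel with 48 h PbLuc assay at 37 °C, 5% CO2; viability by CellTiter-Glo luminescence, normalized to controls.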
row,SMILES,cytotoxicity at 10 µM
1,COCCO[C@H]1COCCN(Cc2ccc(OC)cc2)C1,9.71%
2,CC(C)NC(=O)CN1CCCNCC1,-0.616%
3,Cc1ccc(C(=O)Nc2nnc(C3CC3)s2)c(-n2cnnn2)c1C,12.3%
4,O=C(CSC1=NS(=O)(=O)c2cc(F)ccc2N1)Nc1ccc(Cl)cc1,8.93%
5,COC1(CNC(=O)CCCc2ccccc2)CCSC1 (stereo unspecified),4.68%
6,O=C(NCCn1nc(-n2cncn2)ccc1=O)c1ccccc1Br,-2.02%
7,Cc1cccc(CN2CCC3(CCC(C(=O)N(C)C)O3)CC2)n1 (stereo unspecified),3.14%
8,CCS(=O)(=O)N1CCCC2(CCCN2C(=O)c2cscn2)C1 (stereo unspecified),8.25%
9,Cn1ccnc1C(=O)NCc1cc(=O)n2c(n1)CN(CC1CC1)CCC2,13.8%
10,O=C(c1ccsc1)N1CCc2onc(CN3CCOCC3)c2C1,5.07%
11,CCOCC(=O)N1CC[C@H]2OCC[C@@H](c3nnc(C)o3)[C@H]2C1,12%
12,COc1cc(OC)cc(C2SCC(=O)Nc3ccsc32)c1 (stereo unspecified),-1.16%
13,CCOC(=O)c1s/c(=N\C(=O)COc2cnc(C)cc2O)[nH]c1C,5.56%
14,COCCn1ccc(=O)c(OCC(=O)Nc2cccc(C(C)=O)c2)c1C,4.31%
15,COc1cc(C2CC(=O)Oc3cc(C)[nH]c(=O)c32)ccc1OC(F)F (stereo unspecified),7.34%
16,CNc1nc2c(s1)C(c1c(F)cccc1Cl)CC(=O)N2 (stereo unspecified),-14.7%
17,CC(C)(C)C(=O)N1CCCC1c1cc(CO)[nH]n1 (stereo unspecified),1.61%
18,CCS(=O)(=O)N1C[C@@H](c2cc(O)nc(C)n2)[C@H](c2ccccc2F)C1,7.17%
19,Cc1nn(C)c(C)c1-c1ccc(=O)n(C(C)C(=O)NC(C)(C)C)n1 (stereo unspecified),5.75%
20,CC(=O)N1CCC1c1cc(N2CC(O)C2)nc(C)n1 (stereo unspecified),5.76%
21,Cn1cc(C(=O)N2CCCC(Cc3cncc4ccccc34)C2)cn1 (stereo unspecified),-13.2%

row,SMILES,cytotoxicity at 10 µM
1,O=C(O)COCC(=O)NC1CC2(CCCCC2)Oc2ccccc21 (stereo unspecified),-28.5%
2,CNC(=O)C1(c2cnccn2)CCCN1C(=O)c1ccc(F)cc1 (stereo unspecified),0.918%
3,CC(C)(C)c1nnc(NCc2ccc(F)cc2)o1,6.88%
4,CCn1cnnc1CNC(=O)NCC(O)c1ccc(OC)cc1 (stereo unspecified),5.66%
5,COC(=O)c1ccc(S(=O)(=O)N2CCCn3ncnc32)s1,19.8%
6,Cc1cc(C2CCCN(C(=O)COc3cccc(F)c3)C2)n[nH]1 (stereo unspecified),5.95%
7,NC(=O)C1CCN(C(=O)CSC2CCCc3ccccc32)CC1 (stereo unspecified),1.4%
8,CC(CS(C)(=O)=O)N(C(=O)Nc1cc(F)ccc1Cl)C1CC1 (stereo unspecified),-4.15%
9,CCOc1cncc(N2CCN(c3ccccc3F)CC2)n1,-0.0195%
10,COc1ccc(S(=O)(=O)NCCC(=O)NCc2ccoc2)cc1OC,10.8%
11,Cc1ccc(C2COCCN2C(=O)c2ccsc2)o1 (stereo unspecified),-2.55%
12,CC(C)CN1CCN(C(=O)c2cc(=O)c3ccccc3[nH]2)CC1,-4.92%
13,CC(NC(=O)Cn1cc(C(N)=O)c(-c2ccccc2)n1)C1CC1 (stereo unspecified),-7.9%
14,Cc1nnc2ccc(NCC3(N4CCCCC4)CCOCC3)nn12,-3.59%
15,Cc1cc(OC(F)F)c(C(=O)N2CC[C@H](O)C2)s1,9.67%
16,Cc1cc(Br)ccc1C(=O)Nc1c(C(N)=O)n[nH]c1C,-2.58%
17,CC(C)(C)CNC(=O)CNC(=O)C1CC1,-1.15%
18,Cc1nc2c(s1)C(N(C)C(=O)NCCCC(C)(C)CO)CCC2 (stereo unspecified),-3.43%
19,O=C(CCOCC(F)(F)F)NS(=O)(=O)c1cccnc1,0.946%
20,COCCN1CCC(CNC(=O)C2(S(C)(=O)=O)CCCC2)CC1,-9.61%
21,CC(C)(C)C(=O)NS(=O)(=O)c1ccc(C#N)c(C(F)(F)F)c1,1.38%

row,SMILES,cytotoxicity at 10 µM
1,CCCc1nc(C[S+]([O-])Cc2cn3cccc(C)c3n2)no1 (stereo unspecified),2.48%
2,CCS(=O)(=O)N1CCc2c(cccc2NC(=O)NCCOC)C1,2.17%
3,O=C1[C@H]2CN(S(=O)(=O)C3CC3)C[C@H]2CN1CC1CC1,1.8%
4,CCC[C@@H]1CN(S(=O)(=O)c2ccc3[nH]c(=O)[nH]c3c2)C[C@H]1NC(C)=O,-7.19%
5,Cc1cc2ccccc2n1CCC(=O)NCCN(C)S(C)(=O)=O,5.56%
6,Cc1cc2c(=O)n(CCOCCO)cnc2s1,8.72%
7,Cc1nc(-c2cccc(N3CCC(NC4CCSC4)CC3)c2)cs1 (stereo unspecified),2.86%
8,CCc1nn(C)c(Cl)c1CN1CCC(c2cc(O)nc(C)n2)CC1,-9.74%
9,COc1ccc(-c2cccc(-c3ccn(CC4COCCO4)n3)c2)nn1 (stereo unspecified),-7.78%
10,CCCC(=O)N1CCC(N2CC[C@@](O)(CCOC)[C@H](C)C2)CC1,-3.58%
11,CC[C@H]1COCCN1C(=O)c1ccc(OC)c(N2CCOCC2)c1,3.89%
12,OCCN(Cc1ccccc1)Cc1ccsc1,4.7%
13,CCn1c(Cn2cncn2)nnc1C1CCN(Cc2ccccn2)CC1,9.78%
14,CN(C)Cc1nnc(C(=O)N(C)Cc2ccc(C(F)(F)F)cc2)o1,-6.72%
15,CC(CN1CC[C@@H]2CCCC[C@@H]2C1)n1cnc2ccccc21 (stereo partly specified),7.16%
16,CCOC(=O)N1CCN(C(=O)C(C)n2ccnc2C(C)C)CC1 (stereo unspecified),-9.28%
17,CCCc1cncnc1N1CCC2(CCC(=O)N(C3CCCC3)C2)CC1,2.61%
18,CCOCC(O)CN1CCN(C(=O)c2cc(F)cc(F)c2)CC1 (stereo unspecified),8.1%
19,Fc1ccc(-c2nc(CNCCn3cccn3)cs2)cc1,-11.2%
20,Cc1cccc(C(=O)NC(C)CN2CCCC2=O)n1 (stereo unspecified),-9.51%
21,CC(C)NC(=O)NCc1ccc(C(=O)NC(C)Cn2cccn2)cc1 (stereo unspecified),-1.46%

row,SMILES,cytotoxicity at 10 µM
1,O=C(CCn1cncn1)NCC(c1ccco1)N1CCCCC1 (stereo unspecified),-2.97%
2,O=C(c1cc(F)ccc1F)C1CCN(C(=O)c2cnccn2)CC1,-27.2%
3,CNc1cc2c(nn1)CCN(C(=O)c1coc(Br)c1)C2,-13.6%
4,COc1c(CNCC(O)c2ccccc2)c(C(C)C)nn1C (stereo unspecified),-16.5%
5,Cc1cc(NC(=O)CN2CCn3c(nnc3C3CC3)C2)no1,-7.32%
6,Cc1n[nH]c(=O)c2c(NC(=O)CN3CCC(C)CC3)oc(C)c12,-1.5%
7,Cc1ccc(CN2CCC3(CC2)NC(=O)CC3c2ccccc2)s1 (stereo unspecified),-1.39%
8,CC(=O)N1CCN(Cc2ccc(C)o2)CC2(CC(=O)N(C)C2)C1 (stereo unspecified),-2.01%
9,CN1CCc2c(C#N)c(NCCCN3CCOCC3)n3cnnc3c2C1,-7.14%
10,O=C1[C@H]2CN(Cc3ccoc3)C[C@H]2CN1CCN1CCCC1,1.05%
11,Cc1ccc(CN2CCc3nnc(CN4CCCC4=O)n3CC2)o1,-4.28%
12,CC(C)CN1CC[C@@H]2[C@@H]1CCN2C(=O)N(C)C,-0.88%
13,CC1c2ncc(CNC(=O)C3CC3)n2CCN1CC1CCC1 (stereo unspecified),-3.15%
14,Cc1ccc(N2CC[C@H]3O[C@@H](C(=O)N4CCCCO4)CC[C@H]32)nn1,5.37%
15,CCS(=O)(=O)N1CCc2onc(COc3ccccn3)c2C1,-4.72%
16,O=C(NCCn1nc(C2CCNC2)c2cccnc21)c1ccccn1 (stereo unspecified),-25.7%
17,COc1ccc(-n2cc3[nH]c(=O)[nH]n3c2=O)cc1,-0.106%
18,Cn1cc(C(=O)N2C[C@H]3CC(Oc4ccccc4)C[C@H]3C2)cn1 (stereo partly specified),3.6%
